Measured values gathered from unrelated publications.
Organism: Plasmodium falciparum
Observed: parasite growth

Structure (SMILES) | technique | strain | time | notes | IC50
N=C(CC(O)c1nc2cc(F)ccc2c2ccc(F)cc12)Nc1ccc(F)cc1 (stereo not shown) | ELISA | DD2 | 72 h | drug-resistant strain, blood stage | 936 nM
CCOC1=CC(c2ccc[nH]2)=N/C1=C\c1cc(Cc2ccc(Cl)cc2)c(C)[nH]1 | SYBR Green | D6 | 72 h | blood stage | 4.92 nM
CN(Cc1cnc2nc(N)nc(N)c2n1)c1ccc(C(=O)N[C@@H](CCC(=O)O)C(=O)O)cc1 |  | NF54 |  | blood stage | 51.5 nM
CC1=C(C)/C(=C/c2cc(Cc3ccc(Cl)cc3)c(C)[nH]2)N=C1c1ccc[nH]1 | SYBR Green | D6 | 72 h | blood stage | 602 nM
CC(C)(C)CC(C)(C)c1ccc(O)c(Cc2ccc(Cl)cc2Cl)c1 |  | NF54 |  | blood stage | 16300 nM
N=C(CC(O)c1nc2ccccc2c2ccccc12)Nc1ccc(F)cc1 (stereo not shown) | ELISA | DD2 | 72 h | drug-resistant strain, blood stage | 89.2 nM
CO[C@H]1/C=C/O[C@@]2(C)Oc3c(C)c(O)c4c(O)c(c(/C=N/N5CCN(C6CCCC6)CC5)c(O)c4c3C2=O)NC(=O)/C(C)=C\C=C\[C@H](C)[C@H](O)[C@@H](C)[C@@H](O)[C@@H](C)[C@H](OC(C)=O)[C@@H]1C | SYBR Green | 3D7 |  | blood stage | 238 nM
N=C(CC(O)c1cc2c(F)cc(F)cc2c2cc(C(F)(F)F)ccc12)Nc1ccc(Br)cc1 (stereo not shown) | ELISA | 3D7 | 72 h | blood stage | 6.1 nM
CCC1=C(CC)/C(=C/c2[nH]c(Cc3ccc(Cl)cc3)cc2Cc2ccc(Cl)cc2)N=C1c1ccc[nH]1 | SYBR Green | D6 | 72 h | blood stage | 79.6 nM
CCN(CC)CCCC(C)Nc1ccnc2cc(Cl)ccc12 (stereo not shown) | ELISA | 3D7 | 72 h | blood stage | 3.3 nM
CCCCCCCCCCCCCCCCCC(=O)O | SYBR Green | 3D7 | 48 h | blood stage | 7.66 µg/mL
COc1ccc2cc1Oc1ccc(cc1)C[C@H]1c3c(cc4c(c3Oc3cc5c(cc3OC)CCN(C)[C@@H]5C2)OCO4)CCN1C |  | NF54 |  | blood stage | 188 nM
N=C(CC(O)c1nc2ccccc2c2ccc(Cl)cc12)Nc1ccc(F)cc1 (stereo not shown) | ELISA | 3D7 | 72 h | blood stage | 18.7 nM
COC1=C(OC)/C(=C/c2[nH]c(Cc3ccc(Cl)cc3)cc2Cc2ccc(Cl)cc2)N=C1c1ccc[nH]1 | SYBR Green | D6 | 72 h | blood stage | > 2500 nM
CCCCCCCCNC(C)C(O)c1ccc(SC(C)C)cc1 (stereo not shown) | SYBR Green | 3D7 |  | blood stage | 807 nM
CC1=C(C)/C(=C/c2cc(-c3ccc(Cl)cc3)c(C)[nH]2)N=C1c1ccc[nH]1 | SYBR Green | D6 | 72 h | blood stage | > 2500 nM
N=C(CC(O)c1nc2ccccc2c2ccc(Br)cc12)Nc1ccc(F)cc1 (stereo not shown) | ELISA | 3D7 | 72 h | blood stage | 19.5 nM
Cc1ccc(N(CC2=NCCN2)c2cccc(O)c2)cc1 |  | NF54 |  | blood stage | 36600 nM
CCN(CC)CCCC(C)Nc1ccnc2cc(Cl)ccc12 (stereo not shown) |  |  | 72 h | blood stage | 28.2 nM
O=C1C(O)=C([C@H]2CC[C@H](c3ccc(Cl)cc3)CC2)C(=O)c2ccccc21 | SYBR Green | D6 | 72 h | blood stage | 0.106 nM
CCN(CC)CCCC(C)Nc1ccnc2cc(Cl)ccc12 (stereo not shown) | SYBR Green | 3D7 |  | blood stage | 22.4 nM
N=C(CC(O)c1cc2cccnc2c2cccnc12)Nc1ccc(F)cc1 (stereo not shown) | ELISA | DD2 | 72 h | drug-resistant strain, blood stage | 8780 nM
